In ChEMBL document CHEMBL1123088, “Synthesis and characterization of selected heteroarotinoids. Pharmacological activity as assessed in vitamin A deficient hamster tracheal organ cultures. Single-crystal X-ray diffraction analysis of 4,4-dimethylthiochroman-6-yl methyl ketone 1,1-dioxide and ethyl …” (1985):

Columns and labels:
Cricetinae gen. sp. [1] = test: Dose for reversal of keratinization in epithelium of 50% of retinoid-deficient hamster tracheas in organ culture; assay type: functional, Cricetulus griseus; conditions: Trachea, read-out: ED50 (the source's name)
Summary of the method: (§1)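 Tracheas taken from vitamin A-deficient hamsters were kept in organ culture and scored for reversal of squamous keratinization of the epithelium. All-trans-retinoic acid was run at the same time as a reference in each separate experiment. ED50 is the molar dose that reverses keratinization in 50% of the retinoid-deficient tracheas.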

Cricetinae gen. sp. [2] = test: Percent activity in the Hamster tracheal organ culture assay at concentration 10e-10 (M); assay type: functional, Cricetulus griseus, Trachea; summary of the method: as §1
Cricetinae gen. sp. [3] = test: Percent activity in the Hamster tracheal organ culture assay at concentration 10e-8(M); assay type: functional, Cricetulus griseus, Trachea; summary of the method: as §1
Cricetinae gen. sp. [4] = test: Percent activity in the Hamster tracheal organ culture assay at concentration 10e-9 (M); assay type: functional, Cricetulus griseus, Trachea; summary of the method: as §1
Cricetinae gen. sp. [5] = test: Percent activity in the Hamster tracheal organ culture assay at concentration 10e-11 (M); assay type: functional, Cricetulus griseus, Trachea; summary of the method: as §1
Cricetinae gen. sp. [6] = test: The dose for reversal of keratinization in epithelium of 50% of retinoid-deficient hamster tracheas in organ culture; assay type: functional, Cricetulus griseus; conditions: Trachea, read-out: ED50 (the source's name); summary of the method: as §1
Cricetinae gen. sp. [7] = test: Percent activity in the Hamster tracheal organ culture assay at concentration 10e-12 (M); assay type: functional, Cricetulus griseus, Trachea; summary of the method: as §1
Cricetinae gen. sp. [8] = test: Dose for reversal of keratinization in epithelium of 50% of retinoid-deficient hamster tracheas in organ culture in experiment D; assay type: functional, Cricetulus griseus; conditions: Trachea, read-out: ED50 (the source's name); summary of the method: as §1
Cricetinae gen. sp. [9] = test: Dose for reversal of keratinization in epithelium of 50% of retinoid-deficient hamster tracheas in organ culture in experiment A; assay type: functional, Cricetulus griseus; conditions: Trachea, read-out: ED50 (the source's name); summary of the method: as §1
Cricetinae gen. sp. [10] = test: Dose for reversal of keratinization in epithelium of 50% of retinoid-deficient hamster tracheas in organ culture in experiment C; assay type: functional, Cricetulus griseus; conditions: Trachea, read-out: ED50 (the source's name); summary of the method: as §1
Cricetinae gen. sp. [11] = test: Percent activity in the Hamster tracheal organ culture assay at concentration 10e-10 (M) in experiment B; assay type: functional, Cricetulus griseus, Trachea; summary of the method: as §1
Cricetinae gen. sp. [12] = test: Percent activity in the Hamster tracheal organ culture assay at concentration 10e-10 (M) in experiment C; assay type: functional, Cricetulus griseus, Trachea; summary of the method: as §1
Cricetinae gen. sp. [13] = test: Percent activity in the Hamster tracheal organ culture assay at concentration 10e-10 (M) in experiment D; assay type: functional, Cricetulus griseus, Trachea; summary of the method: as §1
Cricetinae gen. sp. [14] = test: Percent activity in the Hamster tracheal organ culture assay at concentration 10e-11 (M) in experiment A; assay type: functional, Cricetulus griseus, Trachea; summary of the method: as §1
Cricetinae gen. sp. [15] = test: Percent activity in the Hamster tracheal organ culture assay at concentration 10e-11 (M) in experiment B; assay type: functional, Cricetulus griseus, Trachea; summary of the method: as §1
Cricetinae gen. sp. [16] = test: Percent activity in the Hamster tracheal organ culture assay at concentration 10e-11 (M) in experiment C; assay type: functional, Cricetulus griseus, Trachea; summary of the method: as §1
Cricetinae gen. sp. [17] = test: Percent activity in the Hamster tracheal organ culture assay at concentration 10e-11 (M) in experiment D; assay type: functional, Cricetulus griseus, Trachea; summary of the method: as §1
Cricetinae gen. sp. [18] = test: Percent activity in the Hamster tracheal organ culture assay at concentration 10e-12 (M) in experiment A; assay type: functional, Cricetulus griseus, Trachea; summary of the method: as §1
Cricetinae gen. sp. [19] = test: Percent activity in the Hamster tracheal organ culture assay at concentration 10e-12 (M) in experiment B; assay type: functional, Cricetulus griseus, Trachea; summary of the method: as §1
Cricetinae gen. sp. [20] = test: Percent activity in the Hamster tracheal organ culture assay at concentration 10e-12 (M) in experiment C; assay type: functional, Cricetulus griseus, Trachea; summary of the method: as §1
Cricetinae gen. sp. [21] = test: Percent activity in the Hamster tracheal organ culture assay at concentration 10e-12 (M) in experiment D; assay type: functional, Cricetulus griseus, Trachea; summary of the method: as §1
Cricetinae gen. sp. [22] = test: Dose for reversal of keratinization in epithelium of 50% of retinoid-deficient hamster tracheas in organ culture in experiment B; assay type: functional, Cricetulus griseus; conditions: Trachea, read-out: ED50 (the source's name); summary of the method: as §1
Cricetinae gen. sp. [23] = test: Percent activity in the Hamster tracheal organ culture assay at concentration 10e-10 (M)

`C/C(=C\c1ccc(C(=O)O)cc1)c1ccc2c(c1)C(C)(C)CCO2` gave an EC50 (Cricetinae gen. sp. [1]) of 600 pM, an Activity (Cricetinae gen. sp. [2]) of 18.6% and an Activity (Cricetinae gen. sp. [3]) of 71.4%. It also gave an Activity (Cricetinae gen. sp. [4]) of 71.4%.
Work on `CCOC(=O)c1ccc(/C=C(\C)c2ccc3c(c2)C(C)(C)CC[S+]3[O-])cc1` (centres undefined) yielded an Activity (Cricetinae gen. sp. [2]) of 57.1%, an Activity (Cricetinae gen. sp. [5]) of 11.1% and an Activity (Cricetinae gen. sp. [3]) of 100%. For the same molecule, the Activity (Cricetinae gen. sp. [4]) was 100% and the EC50 (Cricetinae gen. sp. [6]) was 100 pM.
With `CCOC(=O)c1ccc(/C=C(\C)c2ccc3c(c2)C(C)(C)CCS3)cc1` the EC50 (Cricetinae gen. sp. [1]) was 60 pM, the Activity (Cricetinae gen. sp. [2]) was 53.8% and the Activity (Cricetinae gen. sp. [5]) was 28.6%. The Activity (Cricetinae gen. sp. [7]) was 33.7% and the Activity (Cricetinae gen. sp. [4]) was 100%.
Molecule `CC1=C(/C=C/C(C)=C/C=C/C(C)=C/C(=O)O)C(C)(C)CCC1` [TRETINOIN] has an EC50 (Cricetinae gen. sp. [8]) of 10 pM, an EC50 (Cricetinae gen. sp. [9]) of 20 pM and an EC50 (Cricetinae gen. sp. [10]) of 100 pM. The Activity (Cricetinae gen. sp. [11]) was 100%, the Activity (Cricetinae gen. sp. [12]) was 83.3% and the Activity (Cricetinae gen. sp. [13]) was 83.7%. For the same molecule, the Activity (Cricetinae gen. sp. [14]) was 41.7%, the Activity (Cricetinae gen. sp. [15]) was 53.8% and the Activity (Cricetinae gen. sp. [16]) was 50%. The Activity (Cricetinae gen. sp. [17]) was 50%, the Activity (Cricetinae gen. sp. [18]) was 23.1% and the Activity (Cricetinae gen. sp. [19]) was 23.1%. For the same molecule, the Activity (Cricetinae gen. sp. [20]) was 16.7%, the Activity (Cricetinae gen. sp. [21]) was 33.3% and the EC50 (Cricetinae gen. sp. [22]) was 9 pM. For the same molecule, the Activity (Cricetinae gen. sp. [23]) was 76.9%.
Work on `CCOC(=O)c1ccc(/C=C(\C)c2ccc3c(c2)C(C)(C)CCO3)cc1` yielded an EC50 (Cricetinae gen. sp. [1]) of 100 pM, an Activity (Cricetinae gen. sp. [2]) of 50% and an Activity (Cricetinae gen. sp. [5]) of 28.2%. It also gave an Activity (Cricetinae gen. sp. [4]) of 100%.
